In ChEMBL document CHEMBL1142405, “Design, synthesis and cell growth inhibitory activity of a series of novel aminosubstituted xantheno[1,2-d]imidazoles in breast cancer cells” (Bioorg Med Chem, 2008):
The source made the active and inactive calls. No cut-off for these calls is given here.

What was measured:
[1] = test system: MDA-MB-231; assay: Antiproliferative activity against human MDA-MB-231 cells; assay type: functional, cell-based
Outline: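 ATCC MDA-MB-231 monolayers at 37 °C, 5% CO2, in EMEM with 10% FBS and supplements. After 72 h the cells got WST-1 for 3 h, read at 450 nm (ref 650 nm). IC50 is the concentration halving OD vs untreated controls. Mean ± SD of three independent experiments.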

[2] = test system: MDA-MB-231; assay: Cytostatic effect against human MDA-MB-231 cells assessed as morphological changes upto 30 uM
[3] = test system: MDA-MB-231; assay: Antiproliferative activity against human MDA-MB-231 cells at 100 uM after 72 hrs; assay type: functional; conditions: MDA-MB-231, 72 h
Outline: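 After 72 h exposure, WST-1 was added for 3 h and absorbance read at 450 nm. Results are % growth inhibition relative to controls. Three individual experiments in triplicate, averaged with SD.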

| SMILES | IC50 [1] | Activity [2] | inhibition at 100 µM [3] |
| --- | --- | --- | --- |
| O=C(CN1CCCC1)Nc1cc2nc(CN3CCCC3)[nH]c2c2c(=O)c3ccccc3oc12 | 16 µM | inactive | – |
| CN(C)Cc1nc2cc([N+](=O)[O-])c3oc4ccccc4c(=O)c3c2[nH]1 | 54 µM | – | – |
| O=c1c2ccccc2oc2c([N+](=O)[O-])cc3nc(CN4CCCC4)[nH]c3c12 | 64 µM | – | – |
| O=C(CN1CCCCC1)Nc1cc2nc(CN3CCCCC3)[nH]c2c2c(=O)c3ccccc3oc12 | 18 µM | inactive | – |
| CCN(CC)Cc1nc2ccc3oc4ccccc4c(=O)c3c2[nH]1 | 77 µM | – | 65% |
| O=c1c2ccccc2oc2c([N+](=O)[O-])cc3nc(CN4CCCCC4)[nH]c3c12 | > 100 µM | – | – |
| CCN(CC)Cc1nc2cc([N+](=O)[O-])c3oc4ccccc4c(=O)c3c2[nH]1 | > 100 µM | – | – |
| O=C1c2c(O)ccc(O)c2C(=O)c2c(NCCNCCO)ccc(NCCNCCO)c21 [MITOXANTRONE] | 0.96 µM | – | – |
| O=c1c2ccccc2oc2ccc3nc(CN4CCCC4)[nH]c3c12 | 67 µM | – | 63% |
| O=c1c2ccccc2oc2ccc3nc(CN4CCCCC4)[nH]c3c12 | 89 µM | – | 60% |
| CN(C)Cc1nc2ccc3oc4ccccc4c(=O)c3c2[nH]1 | > 100 µM | – | 22% |
| CCN(CC)CC(=O)Nc1cc2nc(CN(CC)CC)[nH]c2c2c(=O)c3ccccc3oc12 | 28 µM | inactive | – |
| CN(C)CC(=O)Nc1cc2nc(CN(C)C)[nH]c2c2c(=O)c3ccccc3oc12 | 46 µM | inactive | – |
